Reference: ChEMBL document CHEMBL4622914, “Development of a bioavailable boron-containing PI-103 Bioisostere, PI-103BE” (Bioorg Med Chem Lett, 2020)
pIC50: −log10 of the molar value.

What was measured:
A549 = test: Antiproliferative activity against human A549 cells assessed as reduction in cell viability incubated for 4 days by coulter counter method; assay type: functional, cell-based; conditions: A549, 96 h
Outline: (§1)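 Cancer cells were seeded at 50,000 per well in DMEM with 5% FBS. They were exposed to six compound doses for 4 days, with DMSO as vehicle control and a reference inhibitor as positive control. Cells were counted by Coulter counter. Survival ratio is treated cell number over vehicle cell number. IC50 was taken from dose–response curves. Triplicate experiments.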

MDA-MB-231 = test: Antiproliferative activity against human MDA-MB-231 cells assessed as reduction in cell viability incubated for 4 days by coulter counter method; assay type: functional, cell-based; conditions: MDA-MB-231, 96 h; outline: as §1
HeLa = test: Antiproliferative activity against human HeLa cells assessed as reduction in cell viability incubated for 4 days by coulter counter method; assay type: functional, cell-based; conditions: 96 h; outline: as §1
CWR22R = test: Antiproliferative activity against human 22Rv1 cells assessed as reduction in cell viability incubated for 4 days by coulter counter method; assay type: functional, cell-based; conditions: 22Rv1, 96 h; outline: as §1
PC-3 = test: Antiproliferative activity against human PC3 cells assessed as reduction in cell viability incubated for 4 days by coulter counter method; assay type: functional, cell-based; conditions: PC-3, 96 h
Outline: (§2)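 Cells seeded at 50,000 per well in DMEM with 5% FBS, exposed to six concentrations of compound for 4 days; DMSO as vehicle control. Cell numbers counted on a Coulter counter; survival ratio = treated/vehicle cell count. IC50 taken from dose-response curves. Triplicate experiments, mean ± SD.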

SK-OV-3 = test: Antiproliferative activity against human SKOV3 cells assessed as reduction in cell viability incubated for 4 days by coulter counter method; assay type: functional, cell-based; conditions: SK-OV-3, 96 h; outline: as §2
[1] = Stability of compound in cell culture medium assessed as compound hydrolysis measured after 0.5 hrs; assay type: physicochemical
[2] = Stability of compound in cell culture medium assessed as compound hydrolysis measured after 1 hr; assay type: physicochemical
[3] = Stability of compound in cell culture medium assessed as compound hydrolysis measured after 3 hrs; assay type: physicochemical
[4] = Stability of compound in cell culture medium assessed as compound hydrolysis measured after 8 hrs; assay type: physicochemical
[5] = Stability of compound in cell culture medium assessed as compound hydrolysis measured after 24 hrs; assay type: physicochemical
[6] = Drug concentration in ovariectomized nu/nu mouse plasma assessed 3-(4-morpholinopyrido [3',2':4,5] furo [3,2-d] pyrimidin-2-yl)phenol at 10 mg/kg, ip measured after 0.5 hrs by UHPLC-MS analysis; assay type: ADME, organism-based; conditions: in vivo
[7] = Drug concentration in ovariectomized nu/nu mouse plasma assessed 3-(4-morpholinopyrido [3',2':4,5] furo [3,2-d] pyrimidin-2-yl)phenol at 10 mg/kg, ip measured after 1 hr by UHPLC-MS analysis; assay type: ADME, organism-based; conditions: in vivo
[8] = Drug concentration in ovariectomized nu/nu mouse plasma assessed 3-(4-morpholinopyrido [3',2':4,5] furo [3,2-d] pyrimidin-2-yl)phenol at 10 mg/kg, ip measured after 3 hrs by UHPLC-MS analysis; assay type: ADME, organism-based; conditions: in vivo
[9] = Drug concentration in ovariectomized nu/nu mouse plasma assessed 3-(4-morpholinopyrido [3',2':4,5] furo [3,2-d] pyrimidin-2-yl)phenol at 10 mg/kg, ip measured after 8 hrs by UHPLC-MS analysis; assay type: ADME, organism-based; conditions: in vivo
[10] = Drug concentration in ovariectomized nu/nu mouse plasma assessed 3-(4-morpholinopyrido [3',2':4,5] furo [3,2-d] pyrimidin-2-yl)phenol at 10 mg/kg, ip measured after 24 hrs by UHPLC-MS analysis; assay type: ADME, organism-based; conditions: in vivo
[11] = Cmax in ovariectomized nu/nu mouse assessed 3-(4-morpholinopyrido [3',2':4,5] furo [3,2-d] pyrimidin-2-yl)phenol at 10 mg/kg, ip measured upto 24 hrs by UHPLC-MS analysis; assay type: ADME, organism-based; set-up: dose 10 mg/kg, route intraperitoneal; conditions: in vivo
[12] = Tmax in ovariectomized nu/nu mouse assessed 3-(4-morpholinopyrido [3',2':4,5] furo [3,2-d] pyrimidin-2-yl)phenol at 10 mg/kg, ip measured upto 24 hrs by UHPLC-MS analysis; assay type: ADME, organism-based; conditions: in vivo
[13] = Half life in ovariectomized nu/nu mouse assessed 3-(4-morpholinopyrido [3',2':4,5] furo [3,2-d] pyrimidin-2-yl)phenol at 10 mg/kg, ip measured upto 24 hrs by UHPLC-MS analysis; assay type: ADME, organism-based; conditions: in vivo
[14] = AUC in ovariectomized nu/nu mouse assessed 3-(4-morpholinopyrido [3',2':4,5] furo [3,2-d] pyrimidin-2-yl)phenol at 10 mg/kg, ip measured upto 24 hrs by UHPLC-MS analysis; assay type: ADME, organism-based; set-up: time < 24 hr, dose 10 mg/kg, route intraperitoneal; conditions: in vivo
[15] = Drug concentration in ovariectomized nu/nu mouse plasma assessed 3-(4-morpholinopyrido [3',2':4,5] furo [3,2-d] pyrimidin-2-yl)phenol at 10 mg/kg, po measured after 1 hr by UHPLC-MS analysis; assay type: ADME, organism-based; conditions: in vivo
Outline: (§3)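 Female ovariectomized Nu/Nu mice, 4–6 weeks old, n = 5 per group. Single 10 mg/kg oral gavage in 5% DMSO/40% PEG 400/55% saline. Orbital-sinus blood was taken at 0.5, 1, 3, 8 and 24 h, one sampling per group, into EDTA. Plasma was spun at 4 °C and stored at −80 °C. The prodrug's boronic acid metabolite and phenol were quantified by C18 UHPLC–TSQ MS/MS with an acetonitrile/water 0.05% formic acid gradient.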

[16] = Drug concentration in ovariectomized nu/nu mouse plasma assessed 3-(4-morpholinopyrido [3',2':4,5] furo [3,2-d] pyrimidin-2-yl)phenol at 10 mg/kg, po measured after 3 hrs by UHPLC-MS analysis; assay type: ADME, organism-based; conditions: in vivo; outline: as §3

SMILES: CC1(C)OB(c2cccc(-c3nc(N4CCOCC4)c4oc5ncccc5c4n3)c2)OC1(C)C
- pIC50 (A549): 6.24
- pIC50 (MDA-MB-231): 6.36
- pIC50 (HeLa): 5.42
- pIC50 (CWR22R): 6.18
- pIC50 (PC-3): 6.14
- pIC50 (SK-OV-3): 5.88
- Drug degradation [1]: 0.04 µM
- Drug degradation [2]: 0.01 µM
- Drug degradation [3]: 0 µM
- Drug degradation [4]: 0 µM
- Drug degradation [5]: 0 µM
- Cp [6]: 14.9 ng/mL
- Cp [7]: 5.4 ng/mL
- Cp [8]: 1.3 ng/mL
- Cp [9]: 1 ng/mL
- Cp [10]: 0.4 ng/mL
- Cmax [11]: 14.9 ng/mL
- Tmax [12]: 0.5 h
- t1/2 [13]: 12.4 h
- AUC [14]: 32.3 ng·h/mL
- Cp [15]: 8.2 ng/mL
- Cp [16]: 6.5 ng/mL
